# KCNQ1 act – potentiators or activators of human KCNQ1 potassium channel; P51787; actives 0.35% (n = 310,000); CHO-K1 KCNQ1, thallium flux FluxOR fluorescence; hits give high values; B-score at 10 µM;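 active means fluorescence ratio B-score, a plate-corrected score, at least three library SD, with initial intensity B-score within 5 SD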
#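 System: Stable KCNQ1 CHO-K1 line | Incubation: 90 min dye loading and 20 min compound exposure, both at room temperature | Measure: Ratio B score | Medium: Assay buffer for compound exposure, DMSO matched across wells | Compound dosing: Single-concentration screen | Probe or stimulus: K+/Tl+ depolarizing stimulus | Measured by: Kinetic FluxOR fluorescence, 10 s baseline plus 110 s post-stimulus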
# KCNK3 inh – human KCNK3 channel inhibition, primary screen. O14649. CHO-KCNK3 thallium flux, FluxOR fluorescence; hits give low values. B-score at 10 µM. actives 0.84% (n = 340,000);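 active means B-score under library mean minus 4 SD, starting fluorescence ratio at most library mean plus 5 SD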;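 further: more negative B-score means stronger inhibition of thallium flux through KCNK3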
# hERG rescue – shields human hERG channel from block by proarrhythmic agents | Q12809 | CHO-hERG, FluxOR thallium flux, dofetilide IC70 present | activation (rescue from dofetilide block), less the hit threshold, % at 10 µM | actives 0.51% (n = 310,000);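 active means activation above the mean of controls blocked by dofetilide plus 5 SD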;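 further: thallium influx through hERG after potassium depolarization seen as dye fluorescence rise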
# Kir21 inh – blocks the mouse Kir2.1 inward-rectifier potassium channel; P35561; AID 1672; actives 0.85% (n = 310,000); HEK293-Kir2.1, FluxOR thallium flux fluorescence; hits give low values; B-score at 10 µM;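 active means fluorescence ratio B-score at or below minus 3 SD of library scores, with starting-brightness B-score within 2 SD, cut at about -4.2 in these data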;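 further: channel flux triggered by added potassium and thallium sulfate stimulus; B-score of peak minus minimum fluorescence over baseline after thallium stimulus; more negative B-score means stronger Kir2.1 block with less thallium influx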
# Target sequence (P35561 whole entry, looked up): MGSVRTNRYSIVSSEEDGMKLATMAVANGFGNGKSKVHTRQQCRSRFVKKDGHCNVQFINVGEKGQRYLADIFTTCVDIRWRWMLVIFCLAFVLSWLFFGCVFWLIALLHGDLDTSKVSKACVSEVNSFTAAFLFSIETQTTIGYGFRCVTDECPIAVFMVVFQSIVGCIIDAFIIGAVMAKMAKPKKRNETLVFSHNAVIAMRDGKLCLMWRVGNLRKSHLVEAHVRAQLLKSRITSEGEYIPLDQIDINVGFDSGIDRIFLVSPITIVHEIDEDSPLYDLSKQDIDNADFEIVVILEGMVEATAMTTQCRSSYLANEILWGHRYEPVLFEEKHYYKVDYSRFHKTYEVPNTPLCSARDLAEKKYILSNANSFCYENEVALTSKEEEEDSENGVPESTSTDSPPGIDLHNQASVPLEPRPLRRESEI
# KCNK9 inh – blocks the human KCNK9 two-pore domain potassium channel; Q9NPC2; B-score at 10 µM; HEK293 KCNK9, FluxOR thallium flux fluorescence; hits give low values; actives 1.2% (n = 310,000); AID 488922;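 active means ratio B-score over 3 SD below the library mean, with starting fluorescence within 5 SD of its mean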;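 further: negative B-score means less thallium flux so channel inhibition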
# KCNQ1 inh – blocks the human KCNQ1 potassium channel; actives 1.3% (n = 310,000); CHO-K1 KCNQ1, FluxOR thallium flux fluorescence; hits give high values; P51787; B-score at 10 µM; AID 2642;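 active means compounds whose thallium flux B-score, printed positive for inhibition, exceeds three library SD while starting fluorescence stays within three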;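 further: channel opened by potassium depolarization with thallium stimulus after 20 min compound exposure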
# KCNK3 confirm – confirmation of human KCNK3 two-pore domain potassium channel inhibitors; shares compounds with KCNK3 inh; CHO-KCNK3 thallium flux, FluxOR fluorescence; 0% buffer, 100% carvedilol maximal block; ratio percent of control, % at 10 µM; actives 99% (n = 2,400); AID 651638;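 active means ratio percent of control, averaged over triplicates, above buffer control mean plus 5 SD, cut at about 64% in these data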;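 further: ratio is the fluorescence rise from min to max over baseline after thallium stimulus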
# KCNK3 uninduced – KCNK3 inhibitor counter-screen hit in non-induced cells; shares compounds with KCNK3 inh; AID 651747; actives 40% (n = 2,400); thallium flux ratio (lower = more inhibition) at 10 µM; non-induced KCNK3 parental cells, FluxOR thallium flux; hits give low values;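 active means thallium flux ratio, averaged over three wells, more than 5 SD below the buffer control mean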;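 further: host cells are CHO cells without KCNK3 induction; ratio is peak minus trough fluorescence over baseline then normalized to buffer controls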
# * hit, by the source's call; i = inactive; · = no result given. An excerpt weighted towards active compounds, which were near 3.7% of everything screened.
SMILES,KCNQ1 act,KCNK3 inh,hERG rescue,Kir21 inh,KCNK9 inh,KCNQ1 inh,KCNK3 confirm,KCNK3 uninduced
COc1cc(NC(=O)CSCc2cnn(-c3ccccc3)c2-n2cccc2)cc(OC)c1,i,i,-4,-1.5,i,i,·,·
CC(C)CN(CC(C)C)c1nc(N)c(C#N)c(CC#N)c1C#N,i,-11*,-3,-2.2,-7.5*,i,92*,i
CC(NC(=O)NC12CC3CC(CC(C3)C1)C2)c1ccc2c(c1)OCO2 (centres undefined),i,i,-17,-1.1,i,i,·,·
C(=C\CSc1nnnn1-c1ccccc1)/CSc1nnnn1-c1ccccc1,i,-9.7*,-15,-1.9,i,i,106*,i
COc1ccc(NC(=O)c2cc(-c3cc(OC)c(OC)c(OC)c3)nc3ccccc23)cc1OC,i,i,-9,-0.54,i,i,·,·
O=C(NCCC(c1ccccc1)c1ccccc1)c1ccc(Br)o1,i,-9.7*,-10,1.9,i,i,114*,i
Cn1c(SCCOc2ccccc2F)nc2ccccc2c1=O,i,-13*,-12,1.2,i,i,110*,i
Cc1cccc(NC(=S)N(Cc2ccco2)C(C)c2cccs2)c1 (centres undefined),i,-9.7*,-14,0.09,i,i,94*,i
COc1ccc(CN2CCCC(N3CCN(c4cccc(Cl)c4)CC3)C2)cc1OC (centres undefined),i,i,-5,-0.85,i,i,·,·
Cc1cc(OCC(=O)Nc2ccccc2N2CCCCC2)ccc1C(C)C,i,i,-10,-1.2,i,i,·,·
Cc1ccc2nc(-c3ccccc3)cc(C(=O)N(C)CC(=O)Nc3ccccc3Br)c2c1,i,-14*,-19,-0.31,i,i,110*,i
COc1cc(NC(=O)c2ccccc2Cl)c2ncccc2c1,i,-9.1*,-3,-0.02,i,i,119*,0.15*
CN(c1ccc(Cl)cc1)c1cc(=O)n(C)c2ccccc12,i,-8.8*,-5,-7*,i,i,98*,i
COc1ccccc1CCNC(=O)C1CCC(=O)N(C2CCCCCC2)C1 (centres undefined),i,i,-4,-1.3,i,i,·,·
Cc1c(C(=O)N(C)Cc2ccccc2)oc2c(Cl)cccc12,i,-11*,-8,-2.7,i,i,110*,i
Cn1cccc1C(=O)C(=O)Nc1ccc(F)c(F)c1,i,i,-8,0.71,i,i,·,·
CCCOP(=O)(OCCC)C(Nc1ccc(C(=O)O)cc1)c1ccccc1 (centres undefined),i,i,-3,-0.47,i,i,·,·
Cc1cc(/C=N/NC(=O)c2ccccn2)c(C)n1-c1cccc([N+](=O)[O-])c1,i,-9*,-3,0.9,i,i,88*,i
COc1ccccc1C(=O)Nc1c(C(=O)N(CCN(C)C)Cc2ccco2)oc2ccccc12,i,-11*,-31,-3.7,i,i,125*,0.14*
O=C(CSc1nc(Nc2ccccc2)nc(N2CCOCC2)n1)Nc1cccc([N+](=O)[O-])c1,i,-11*,-10,1.1,i,i,110*,0.15*
Cc1cccc2c1-c1sc(C(=O)N3CCc4ccccc4C3)cc1CO2,i,-8.7*,-7,0.57,i,i,87*,0.14*
CN(Cc1cnn(C)c1)Cc1nc(Cc2ccccc2Cl)no1,i,i,-5,-0.67,i,i,·,·
Cc1ccc(C(=O)OCC(=O)NC(=O)c2ccccc2)o1,i,i,-12,-0.43,i,i,·,·
N#Cc1c(N)nc(SCC(=O)OCc2ccccc2)c(C#N)c1-c1ccco1,i,-11*,-8,-0.79,i,i,87*,i
Cn1c(CNc2nc3ccccc3n2C)nc2ccccc21,i,i,-14,-0.33,i,i,·,·
SMILES,KCNQ1 act,KCNK3 inh,hERG rescue,Kir21 inh,KCNK9 inh,KCNQ1 inh,KCNK3 confirm,KCNK3 uninduced
CN(C)CCC(=O)N1c2ccccc2Sc2ccc(C(F)(F)F)cc21,i,i,-14,-0.69,i,i,·,·
CCOC(=O)c1c(SCCN2CCCCC2)n(-c2ccccc2)c(=S)n(-c2ccccc2)c1=O,·,i,·,·,·,·,·,·
Cc1cc(C)n(CC(=O)NNC(=O)c2ccc(NC(=O)CC#N)cc2)n1,·,i,·,·,·,·,·,·
CCCn1nc(NC(=O)COC)c2cc3cc(C)ccc3nc21,i,i,-6,0.3,i,i,·,·
CN(C)c1ccc(C=c2c3ccccc3n3c2c2c([n+]3C)CCCC2)cc1,·,-13*,·,·,·,·,171*,0.071*
Cc1cccc(C)c1NC(=O)c1sccc1SCC#N,i,i,-5,-0.3,i,i,·,·
CC(=O)N1c2ccc(S(=O)(=O)N3CCC(C(=O)NCc4ccc(N(C)C)cc4)CC3)cc2CC1C (centres undefined),i,i,-6,0.89,i,i,·,·
O=C(Nc1ccc2nc(C3CC3)n(Cc3ccc(F)cc3)c(=O)c2c1)c1ccco1,i,-9.9*,-8,0.84,i,i,89*,i
CCCSc1nc(N2CCOCC2)c2c(c1C#N)CCCC2,i,-12*,-2,0.05,i,i,112*,0.15*
S=C(NCCc1ccccc1)Nc1ccc(Nc2ccccc2)cc1,i,-9.3*,-7,-0.03,i,i,126*,0.13*
C[C@@]12C(=O)N(CC3CC3)CC(=O)N1[C@H](C1CC1)[C@@H]1C(=O)N(c3ccccc3)C(=O)[C@@H]12,i,i,-3,-1.4,i,i,·,·
O=C(NC1CCN(Cc2ccccc2)CC1)c1ccccc1OCc1ccccc1Cl,i,-11*,-17,-6.7*,-7.8*,i,99*,i
COCCCN(C(=S)Nc1cc(Cl)cc(Cl)c1)C(C)c1ccccn1 (centres undefined),i,-11*,-8,1.3,i,8*,123*,0.16*
Cc1ccc(C)c(N2CCN(C(=O)CCC(=O)N3CCOc4ccc(Cl)cc43)CC2)c1,i,-10*,-5,-1.1,i,i,122*,0.15*
Cc1oc2c(C)c3oc(=O)c(CCC(=O)NCCCn4ccnc4)c(C)c3cc2c1C,i,i,-6,-1.5,i,i,·,·
CCSc1nc2c(c(-c3ccc(C)o3)c1C#N)CCCC2,i,-8.8*,-7,-1.6,-6.7*,i,96*,i
CC(C)CN(C(=O)C1CCCO1)c1c(N)n(CC(C)C)c(=O)[nH]c1=O (centres undefined),·,i,·,·,·,·,·,·

# High-throughput results: PubChem BioAssay, Johns Hopkins Ion Channel Center
